The source made the active and inactive calls. No cut-off for these calls is given here.
What was measured:
HepG2 [1] = experiment: Growth inhibition of human HepG2 cells at 10 uM after 24 hrs by MTT assay relative to control; type: functional; settings: HepG2, 24 h, read-out: GI
Outline: (§1)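 Monolayers seeded 24 h before treatment, then exposed to compound, with DMEM or RPMI 1640 plus 10% FBS as growth medium. MTT (5 mg mL–1 stock) incubated 2–4 h at 37 °C, formazan dissolved in DMSO, and absorbance read at 570 nm. Growth inhibition reported as % of control.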

HCT-116 [2] = experiment: Growth inhibition of human HCT116 cells at 10 uM after 24 hrs by MTT assay relative to control; type: functional; settings: HCT-116, 24 h, read-out: GI; outline: as §1
HCT-116 [3] = experiment: Induction of apoptosis in human HCT116 cells assessed as late apoptotic cells at 2.5 uM after 24 hrs by Annexin V-FITC/propidium iodide staining based flow cytometry (reference value: 7.36%); type: functional
HCT-116 [4] = experiment: Potentiation of cisplatin-induced antiproliferative activity against human HCT116 cells assessed as cell growth inhibition at 2.5 uM preincubated for 24 hrs followed by 2.5 uM cisplatin addition and measured after 48 hrs by MTT assay (reference value: 26.98 +/-2.84%); type: functional; settings: read-out: GI
KB [5] = experiment: Growth inhibition of human KB cells at 5 uM after 24 hrs by MTT assay relative to control; type: functional; settings: read-out: GI; outline: as §1
L02 [6] = experiment: Cytotoxicity against human LO2 cells assessed as reduction in cell growth at 2.5 uM preincubated for 24 hrs followed by cisplatin addition and measured after 48 hrs by MTT assay; type: cell-based; settings: l02, 48 h
HCT-116 [7] = experiment: Induction of apoptosis in human HCT116 cells assessed as viable cells at 2.5 uM after 24 hrs by Annexin V-FITC/propidium iodide staining based flow cytometry (reference value: 76.5%); type: functional; settings: HCT-116, 24 h, read-out: Activity
HCT-116 [8] = experiment: Induction of morphological changes in human HCT116 cells assessed as reduction in number of adherent cells at 2.5 uM measured after 24 hrs by Hoechst 33258 staining based fluorescence microscopic analysis; type: functional, cell-based
HCT-116 [9] = experiment: Potentiation of cisplatin-induced apoptosis in human HCT116 cells assessed as viable cells at 2.5 uM preincubated for 24 hrs followed by cisplatin addition and measured after 48 hrs by Annexin V-FITC/propidium iodide staining based flow cytometry (reference value: 73.2%); type: functional; settings: read-out: Activity
Outline: (§2)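 HCT116 pretreated with compound for 24 h, then cisplatin at 2.5 μM added for 48 h. Cells harvested, washed in cold PBS, pelleted, stained with annexin V-FITC and propidium iodide, and counted by flow cytometry. Three independent experiments.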

HCT-116 [10] = experiment: Potentiation of cisplatin-induced morphological changes in human HCT116 cells assessed as reduction in number of adherent cells at 2.5 uM preincubated for 24 hrs followed by cisplatin addition and measured after 48 hrs by Hoechst 33258 staining based fluorescence microscopic analysis; type: functional, cell-based
Outline: (§3)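 HCT116 given compound for 24 h, then cisplatin (2.5 μM) for 48 h. Fixed in 4% paraformaldehyde, stained with Hoechst 33258 at 5 μg mL–1, and nuclei examined and counted under a fluorescence microscope. Blue fluorescence quantified, with t-test over three independent experiments.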

HeLa [11] = experiment: Growth inhibition of human HeLa cells at 5 uM after 24 hrs by MTT assay relative to control; type: functional; settings: read-out: GI; outline: as §1
KB [12] = experiment: Growth inhibition of human KB cells at 10 uM after 24 hrs by MTT assay relative to control; type: functional; settings: read-out: GI; outline: as §1
HCT-116 [13] = experiment: Induction of morphological changes in human HCT116 cells assessed as chromatin condensation at 2.5 uM measured after 24 hrs by Hoechst 33258 staining based fluorescence microscopic analysis; type: functional, cell-based
[14] = molecular target: Serine/threonine-protein kinase ATR (Homo sapiens) (UniProt Q13535); experiment: Inhibition of ATR in human HCT116 cells assessed as reduction in cisplatin-induced CHK1 expression preincubated for 24 hrs followed by cisplatin addition and measured after 48 hrs by Western blot analysis; type: cell-based
Outline: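 HCT116 exposed to compound for 24 h before 48 h with cisplatin at 2.5 μM. Lysis in RIPA buffer with protease and phosphatase inhibitors, protein measured by BCA, equal loads run on 12% SDS-PAGE and moved to PVDF. Blocked in 5% milk, anti-CHK1 mouse mAb overnight at 4 °C, HRP secondary and ECL detection, GAPDH as loading control.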

MCF7 [15] = experiment: Growth inhibition of human MCF7 cells at 10 uM after 24 hrs by MTT assay relative to control; type: functional; settings: MCF7, 24 h, read-out: GI; outline: as §1
HCT-116 [16] = experiment: Induction of apoptosis in human HCT116 cells assessed as early apoptotic cells at 2.5 uM after 24 hrs by Annexin V-FITC/propidium iodide staining based flow cytometry (reference value: 5.75%); type: functional
HCT-116 [17] = experiment: Potentiation of cisplatin-induced apoptosis in human HCT116 cells assessed as necrotic cells at 2.5 uM preincubated for 24 hrs followed by cisplatin addition and measured after 48 hrs by Annexin V-FITC/propidium iodide staining based flow cytometry (reference value: 11.3%); type: functional; outline: as §2
MCF7 [18] = experiment: Growth inhibition of human MCF7 cells at 5 uM after 24 hrs by MTT assay relative to control; type: functional; settings: MCF7, 24 h, read-out: GI; outline: as §1
A549 [19] = experiment: Growth inhibition of human A549 cells at 10 uM after 24 hrs by MTT assay relative to control; type: functional; settings: A549, 24 h, read-out: GI; outline: as §1
HCT-116 [20] = experiment: Induction of apoptosis in human HCT116 cells assessed as necrotic cells at 2.5 uM after 24 hrs by Annexin V-FITC/propidium iodide staining based flow cytometry (reference value: […]); type: functional
HCT-116 [21] = experiment: Potentiation of cisplatin-induced morphological changes in human HCT116 cells assessed as cell shrinkage at 2.5 uM preincubated for 24 hrs followed by cisplatin addition and measured after 48 hrs by Hoechst 33258 staining based fluorescence microscopic analysis; type: functional; outline: as §3
L02 [22] = experiment: Cytotoxicity against human LO2 cells assessed as reduction in cell growth at 5 to 10 uM after 24 hrs by MTT assay; type: cell-based; settings: l02, 24 h
HCT-116 [23] = experiment: Potentiation of cisplatin-induced apoptosis in human HCT116 cells assessed as late apoptotic cells at 2.5 uM preincubated for 24 hrs followed by cisplatin addition and measured after 48 hrs by Annexin V-FITC/propidium iodide staining based flow cytometry (reference value: 11.5%); type: functional; outline: as §2
HepG2 [24] = experiment: Growth inhibition of human HepG2 cells at 5 uM after 24 hrs by MTT assay relative to control; type: functional; settings: HepG2, 24 h, read-out: GI; outline: as §1
HeLa [25] = experiment: Growth inhibition of human HeLa cells at 10 uM after 24 hrs by MTT assay relative to control; type: functional; settings: read-out: GI; outline: as §1
HCT-116 [26] = experiment: Potentiation of cisplatin-induced morphological changes in human HCT116 cells assessed as chromatin condensation at 2.5 uM preincubated for 24 hrs followed by cisplatin addition and measured after 48 hrs by Hoechst 33258 staining based fluorescence microscopic analysis; type: functional, cell-based; outline: as §3
HCT-116 [27] = experiment: Growth inhibition of human HCT116 cells at 5 uM after 24 hrs by MTT assay relative to control; type: functional; settings: HCT-116, 24 h, read-out: GI; outline: as §1
HCT-116 [28] = experiment: Growth inhibition of human HCT116 cells at 2.5 uM after 24 hrs by MTT assay relative to control; type: functional; settings: HCT-116, 24 h, read-out: GI; outline: as §1
A549 [29] = experiment: Growth inhibition of human A549 cells at 5 uM after 24 hrs by MTT assay relative to control; type: functional; settings: A549, 24 h, read-out: GI; outline: as §1
HCT-116 [30] = experiment: Potentiation of cisplatin-induced apoptosis in human HCT116 cells assessed as early apoptotic cells at 2.5 uM preincubated for 24 hrs followed by cisplatin addition and measured after 48 hrs by Annexin V-FITC/propidium iodide staining based flow cytometry (reference value: 4.07%); type: functional; outline: as §2
HCT-116 [31] = experiment: Induction of morphological changes in human HCT116 cells assessed as cell shrinkage at 2.5 uM measured after 24 hrs by Hoechst 33258 staining based fluorescence microscopic analysis; type: functional

Chain of Serine/threonine-protein kinase ATR (Homo sapiens) (Q13535 whole entry, looked up): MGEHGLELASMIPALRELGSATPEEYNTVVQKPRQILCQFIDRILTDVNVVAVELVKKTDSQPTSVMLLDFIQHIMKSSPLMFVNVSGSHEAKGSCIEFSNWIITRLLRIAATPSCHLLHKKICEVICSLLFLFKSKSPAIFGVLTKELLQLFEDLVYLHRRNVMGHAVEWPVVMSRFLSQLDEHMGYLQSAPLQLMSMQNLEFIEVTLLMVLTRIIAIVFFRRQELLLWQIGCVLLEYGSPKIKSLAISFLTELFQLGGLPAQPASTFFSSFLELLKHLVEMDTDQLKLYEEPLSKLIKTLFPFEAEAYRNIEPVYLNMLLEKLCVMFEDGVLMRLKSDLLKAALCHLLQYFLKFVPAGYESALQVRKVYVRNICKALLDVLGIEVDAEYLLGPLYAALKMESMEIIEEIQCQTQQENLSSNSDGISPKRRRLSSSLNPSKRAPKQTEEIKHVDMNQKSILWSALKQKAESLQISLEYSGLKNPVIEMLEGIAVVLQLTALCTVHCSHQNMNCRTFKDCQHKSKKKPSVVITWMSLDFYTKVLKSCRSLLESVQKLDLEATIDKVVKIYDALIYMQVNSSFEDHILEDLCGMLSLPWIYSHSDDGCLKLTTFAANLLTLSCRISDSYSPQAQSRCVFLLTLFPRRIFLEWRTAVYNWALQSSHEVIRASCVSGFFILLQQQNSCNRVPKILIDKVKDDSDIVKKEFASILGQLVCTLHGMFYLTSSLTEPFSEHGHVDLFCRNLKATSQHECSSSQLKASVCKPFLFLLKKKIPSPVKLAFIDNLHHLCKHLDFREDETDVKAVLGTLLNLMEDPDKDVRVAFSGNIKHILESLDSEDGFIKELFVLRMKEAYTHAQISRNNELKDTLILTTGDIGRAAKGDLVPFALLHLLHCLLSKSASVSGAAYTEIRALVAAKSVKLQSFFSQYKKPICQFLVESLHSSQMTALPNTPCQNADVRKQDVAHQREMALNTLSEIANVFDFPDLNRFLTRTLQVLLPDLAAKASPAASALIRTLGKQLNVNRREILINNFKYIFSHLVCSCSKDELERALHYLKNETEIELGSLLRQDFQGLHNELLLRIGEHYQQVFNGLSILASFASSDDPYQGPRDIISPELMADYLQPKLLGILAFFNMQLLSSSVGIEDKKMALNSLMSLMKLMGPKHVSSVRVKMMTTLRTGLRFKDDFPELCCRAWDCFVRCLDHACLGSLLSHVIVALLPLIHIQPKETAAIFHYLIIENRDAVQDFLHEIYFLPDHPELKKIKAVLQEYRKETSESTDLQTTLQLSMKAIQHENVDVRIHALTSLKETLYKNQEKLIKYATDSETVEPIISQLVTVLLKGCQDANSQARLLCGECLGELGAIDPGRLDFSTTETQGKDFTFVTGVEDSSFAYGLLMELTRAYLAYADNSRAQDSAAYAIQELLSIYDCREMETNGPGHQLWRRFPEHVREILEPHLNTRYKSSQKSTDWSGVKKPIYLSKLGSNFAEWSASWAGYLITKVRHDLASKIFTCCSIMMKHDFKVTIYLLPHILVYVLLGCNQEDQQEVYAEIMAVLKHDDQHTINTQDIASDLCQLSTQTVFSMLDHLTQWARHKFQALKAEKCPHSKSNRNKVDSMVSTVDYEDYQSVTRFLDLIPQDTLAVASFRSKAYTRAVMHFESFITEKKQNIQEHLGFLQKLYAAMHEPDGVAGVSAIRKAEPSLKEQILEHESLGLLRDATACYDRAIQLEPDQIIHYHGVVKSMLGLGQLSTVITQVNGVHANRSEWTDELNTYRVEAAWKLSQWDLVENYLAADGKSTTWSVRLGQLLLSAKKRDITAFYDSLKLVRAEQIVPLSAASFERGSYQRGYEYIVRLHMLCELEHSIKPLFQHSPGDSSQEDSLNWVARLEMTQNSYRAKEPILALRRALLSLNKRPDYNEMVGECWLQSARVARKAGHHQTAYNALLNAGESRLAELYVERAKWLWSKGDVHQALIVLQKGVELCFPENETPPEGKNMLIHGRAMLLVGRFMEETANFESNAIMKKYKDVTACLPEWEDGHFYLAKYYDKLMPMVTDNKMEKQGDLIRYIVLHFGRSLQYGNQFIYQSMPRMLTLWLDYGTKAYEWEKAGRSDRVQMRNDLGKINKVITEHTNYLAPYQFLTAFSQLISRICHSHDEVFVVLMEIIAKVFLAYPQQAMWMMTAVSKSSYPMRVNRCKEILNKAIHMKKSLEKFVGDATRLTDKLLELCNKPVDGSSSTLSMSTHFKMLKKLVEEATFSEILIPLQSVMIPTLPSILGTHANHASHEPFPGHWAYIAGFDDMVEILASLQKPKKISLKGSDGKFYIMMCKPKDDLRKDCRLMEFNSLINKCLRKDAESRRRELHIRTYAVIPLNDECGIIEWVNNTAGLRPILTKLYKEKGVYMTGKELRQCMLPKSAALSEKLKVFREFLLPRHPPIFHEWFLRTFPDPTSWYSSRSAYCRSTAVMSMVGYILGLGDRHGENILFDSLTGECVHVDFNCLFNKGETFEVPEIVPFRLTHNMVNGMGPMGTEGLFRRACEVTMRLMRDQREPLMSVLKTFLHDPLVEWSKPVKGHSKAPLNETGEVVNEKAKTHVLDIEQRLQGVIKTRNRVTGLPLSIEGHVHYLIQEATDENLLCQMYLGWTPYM

Compound | inhibition of growth at 10 µM (HepG2 [1]) [%] | inhibition of growth at 10 µM (HCT-116 [2]) [%] | Activity (HCT-116 [3]) [%] | inhibition of growth at 2.5 µM (HCT-116 [4]) [%] | inhibition of growth at 5 µM (KB [5]) [%] | Activity (L02 [6]) | viability at 2.5 µM (HCT-116 [7]) [%] | Activity (HCT-116 [8]) | viability at 2.5 µM (HCT-116 [9]) [%] | Activity (HCT-116 [10]) | inhibition of growth at 5 µM (HeLa [11]) [%] | inhibition of growth at 10 µM (KB [12]) [%] | Activity (HCT-116 [13]) | inhibition [14] | inhibition of growth at 10 µM (MCF7 [15]) [%] | Activity (HCT-116 [16]) [%] | Activity (HCT-116 [17]) [%] | inhibition of growth at 5 µM (MCF7 [18]) [%] | inhibition of growth at 10 µM (A549 [19]) [%] | Activity (HCT-116 [20]) [%] | further results
Cc1cccc(-c2nnc(-c3c[nH]c4ncc(-c5ccc(S(C)(=O)=O)cc5)cc4c3=O)o2)c1 | 13.3 | 25.2 | 6.89 | 50.8 | 3.7 | Non-Toxic | 70.4 | Active | 52.4 | Active | 1.49 | 7.5 | Active | Dose-dependent effect | 7.76 | 4.61 | 23.4 | 1.86 | 8.95 | 18.1 | Activity (HCT-116 [21]): Active; Activity (L02 [22]): Non-Toxic; Activity (HCT-116 [23]): 17.2%; inhibition of growth at 5 µM (HepG2 [24]): 13.2%; inhibition of growth at 10 µM (HeLa [25]): 2.57%; Activity (HCT-116 [26]): Active; inhibition of growth at 5 µM (HCT-116 [27]): 20.4%; inhibition of growth at 2.5 µM (HCT-116 [28]): 8.13%; inhibition of growth at 5 µM (A549 [29]): 7.92%; Activity (HCT-116 [30]): 6.98%; Activity (HCT-116 [31]): Active
Cc1ccc(-c2nnc(-c3c[nH]c4ncc(-c5ccc(S(C)(=O)=O)cc5)cc4c3=O)o2)cc1 | 8.94 | 24.4 | 6.26 | 54.8 | 0.43 | Non-Toxic | 72.4 | Active | 31.2 | Active | 10.4 | 3.19 | Active | Dose-dependent effect | 10.6 | 10.6 | 31.2 | 6.26 | 11.2 | 10.8 | Activity (HCT-116 [21]): Active; Activity (L02 [22]): Non-Toxic; Activity (HCT-116 [23]): 17.7%; inhibition of growth at 5 µM (HepG2 [24]): 6.9%; inhibition of growth at 10 µM (HeLa [25]): 18.5%; Activity (HCT-116 [26]): Active; inhibition of growth at 5 µM (HCT-116 [27]): 20.4%; inhibition of growth at 2.5 µM (HCT-116 [28]): 7.47%; inhibition of growth at 5 µM (A549 [29]): 6.69%; Activity (HCT-116 [30]): 20%; Activity (HCT-116 [31]): Active
